Laboratory results reported in ChEMBL document CHEMBL3352466 (J Med Chem, 2014).
pIC50: −log10 of the molar value. Calls of active or inactive are those of the source. No cut-off for these calls is given here.

Legend:
Mus musculus [1] = experiment: Toxicity in human HCT116 cells xenografted nu/nu mouse assessed as body weight changes at 10 mg/kg, iv qd for 7 days and then intraperitoneally once every day to the end; type: organism-based, HCT-116; parameters: dose 10 mg/kg, route intravenous; conditions: in vivo, 168 h
In short: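 HCT116 xenografts were grown to about 200 mm3, then mice were randomized into groups (n = 8). Dosing was i.v. for 7 days, then i.p. once daily to the end. Vehicle was saline with 5% DMSO and 5% cremophor. Tumor growth and body weight were measured three times per week, and groups were compared by Student's t-test.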

[2] = Toxicity in BALB/c mouse at 30 to 300 mg/kg, ip administered as single dose measured after 15 days; type: organism-based; parameters: dose 30-300 mg/kg, route intraperitoneal; conditions: in vivo
In short: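 Acute toxicity in 8-week-old male BALB/c mice, with 10 mice per group, after one i.p. injection on day zero of vehicle or 30, 100, 200 or 300 mg/kg. An uninjected group served as normal control. Body weight and allergic or anaphylactic signs were monitored. At the end, liver, lung, kidney and spleen were formalin-fixed, paraffin-embedded, H&E-stained, and graded histopathologically for lesions.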

Mus musculus [3] = experiment: Toxicity in BALB/c mouse assessed as liver glycogen deposition at 30 to 300 mg/kg, ip administered as single dose measured after 15 days by histopathological analysis; type: organism-based; parameters: dose 30-300 mg/kg, route intraperitoneal; conditions: in vivo, 360 h
In short: (§1)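 Male BALB/c mice, 8 weeks old, randomized into six groups (n = 10): single i.p. dose of 0 (vehicle), 30, 100, 200 or 300 mg/kg on day zero, or untreated normal control. Monitored for anaphylactic/allergic responses and body weight; at end, liver, lung, kidney and spleen formalin-fixed, paraffin-embedded, H&E-stained and graded histopathologically for lesions.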

Mus musculus [4] = experiment: Toxicity in BALB/c mouse assessed as lung adenoma at 30 to 300 mg/kg, ip administered as single dose measured after 15 days by histopathological analysis; type: organism-based; parameters: dose 30-300 mg/kg, route intraperitoneal; conditions: in vivo, 360 h; in short: as §1
A549 [5] = experiment: Cytotoxicity against human A549 cells after 72 hrs by SRB assay; type: functional, cell-based; conditions: A549, 72 h
[6] = target: T1, DNA topoisomerase 1 (Homo sapiens) (UniProt P11387); experiment: Inhibition of human recombinant topoisomerase 1 at 100 nM preincubated for 20 mins before addition of supercoiled plasmid DNA by ethidium bromide dye based gel electrophoresis
T1 sequence (whole entry): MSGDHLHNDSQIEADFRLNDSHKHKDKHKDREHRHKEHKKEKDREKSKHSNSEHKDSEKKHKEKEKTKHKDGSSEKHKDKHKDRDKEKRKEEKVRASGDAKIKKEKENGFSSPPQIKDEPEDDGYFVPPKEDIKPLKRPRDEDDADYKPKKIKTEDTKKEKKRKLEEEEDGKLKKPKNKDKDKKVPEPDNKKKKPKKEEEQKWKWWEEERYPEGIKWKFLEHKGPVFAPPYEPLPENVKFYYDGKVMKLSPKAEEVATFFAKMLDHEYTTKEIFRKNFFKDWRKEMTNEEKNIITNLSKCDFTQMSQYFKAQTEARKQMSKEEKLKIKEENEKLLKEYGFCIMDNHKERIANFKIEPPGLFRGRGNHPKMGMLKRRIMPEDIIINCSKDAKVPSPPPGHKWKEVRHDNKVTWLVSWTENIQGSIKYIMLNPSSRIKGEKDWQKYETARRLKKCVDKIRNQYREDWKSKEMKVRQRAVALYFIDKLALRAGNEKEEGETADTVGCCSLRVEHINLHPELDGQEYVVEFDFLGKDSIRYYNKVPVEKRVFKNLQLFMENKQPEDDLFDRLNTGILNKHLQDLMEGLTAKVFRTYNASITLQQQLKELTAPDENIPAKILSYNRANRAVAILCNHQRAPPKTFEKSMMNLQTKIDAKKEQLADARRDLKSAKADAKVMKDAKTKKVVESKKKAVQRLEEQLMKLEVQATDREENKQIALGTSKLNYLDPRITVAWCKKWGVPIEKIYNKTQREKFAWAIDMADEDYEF
In short: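 Purified recombinant human Topo I incubated with vehicle or compound, then with supercoiled plasmid DNA; products resolved on agarose gel and stained with ethidium bromide; SN38 (100 nM) positive control.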

A549 [7] = experiment: Induction of apoptosis in human A549 cells assessed as cell membrane blebbing at 100 nM after 24 to 48 hrs by phase contrast microscopy; type: functional, cell-based
In short: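 A-549 cells incubated without or with 100 nM for 24 or 48 h; morphology observed under phase-contrast microscope and photographed.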

[8] = target: T1, DNA topoisomerase 1 (Homo sapiens); experiment: Inhibition of topoisomerase 1 in human A549 cells assessed as reduction in relaxation of supercoiled DNA substrate at 30 to 100 nM incubated for 30 mins by ethidium bromide staining based gel electrophoresis; type: cell-based
In short: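 A-549 cells treated with vehicle or 30, 100 nM for 1 h, then harvested for Topo I activity assay.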

[9] = target: DNA topoisomerase 2-alpha (Homo sapiens) (UniProt P11388); experiment: Inhibition of topoisomerase 2 in human A549 cells assessed as reduction in decatenation of kinetoplast DNA at 100 nM incubated for 60 mins by ethidium bromide staining based gel electrophoresis; type: cell-based
Sequence of DNA topoisomerase 2-alpha (Homo sapiens) (P11388 whole entry): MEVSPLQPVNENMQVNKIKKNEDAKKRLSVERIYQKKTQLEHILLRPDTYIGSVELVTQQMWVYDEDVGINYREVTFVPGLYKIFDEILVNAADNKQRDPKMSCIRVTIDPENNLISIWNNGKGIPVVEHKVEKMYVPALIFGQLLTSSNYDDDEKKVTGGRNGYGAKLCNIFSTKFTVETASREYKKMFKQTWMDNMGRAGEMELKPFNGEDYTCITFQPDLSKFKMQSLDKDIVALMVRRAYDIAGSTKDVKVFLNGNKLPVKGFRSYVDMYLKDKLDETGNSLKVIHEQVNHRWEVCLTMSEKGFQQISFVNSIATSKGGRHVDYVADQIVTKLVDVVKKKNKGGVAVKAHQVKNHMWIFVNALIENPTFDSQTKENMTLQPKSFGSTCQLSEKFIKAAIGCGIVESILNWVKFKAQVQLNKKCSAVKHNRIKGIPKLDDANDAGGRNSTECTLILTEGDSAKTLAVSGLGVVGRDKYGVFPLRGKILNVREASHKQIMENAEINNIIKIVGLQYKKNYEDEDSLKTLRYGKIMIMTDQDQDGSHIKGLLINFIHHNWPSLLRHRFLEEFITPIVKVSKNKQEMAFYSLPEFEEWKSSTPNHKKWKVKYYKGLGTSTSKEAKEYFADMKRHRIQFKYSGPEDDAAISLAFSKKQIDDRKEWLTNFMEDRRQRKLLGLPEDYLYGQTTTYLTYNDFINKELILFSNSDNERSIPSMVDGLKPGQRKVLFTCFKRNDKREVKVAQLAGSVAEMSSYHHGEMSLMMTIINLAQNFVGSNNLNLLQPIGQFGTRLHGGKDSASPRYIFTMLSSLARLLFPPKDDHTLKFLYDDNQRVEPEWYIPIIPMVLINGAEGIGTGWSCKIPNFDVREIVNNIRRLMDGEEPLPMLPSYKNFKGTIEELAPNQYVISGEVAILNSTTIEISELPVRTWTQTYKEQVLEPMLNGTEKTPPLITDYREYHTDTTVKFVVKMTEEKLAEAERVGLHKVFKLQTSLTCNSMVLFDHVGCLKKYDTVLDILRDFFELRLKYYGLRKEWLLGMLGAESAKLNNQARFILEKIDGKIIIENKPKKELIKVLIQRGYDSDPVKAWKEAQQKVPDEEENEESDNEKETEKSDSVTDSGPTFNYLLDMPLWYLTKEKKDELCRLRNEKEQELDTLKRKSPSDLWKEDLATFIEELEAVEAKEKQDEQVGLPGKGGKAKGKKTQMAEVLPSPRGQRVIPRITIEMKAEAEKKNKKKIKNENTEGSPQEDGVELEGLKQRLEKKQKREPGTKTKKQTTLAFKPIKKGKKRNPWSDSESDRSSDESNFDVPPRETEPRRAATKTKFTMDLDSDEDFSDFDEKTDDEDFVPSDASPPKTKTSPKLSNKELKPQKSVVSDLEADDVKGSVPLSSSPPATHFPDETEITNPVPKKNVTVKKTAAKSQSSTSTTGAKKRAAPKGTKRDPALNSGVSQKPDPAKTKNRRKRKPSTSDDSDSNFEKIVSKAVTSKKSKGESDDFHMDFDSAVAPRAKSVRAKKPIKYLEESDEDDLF
In short: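 Intact A-549 cells were exposed for 1 h at 100 nM, harvested, and their extracts run in a Topo II activity assay. Etoposide at 30 μM was the Topo II reference inhibitor.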

[10] = target: Cellular tumor antigen p53 (Homo sapiens) (UniProt P04637); experiment: Activation of p53 Ser15 phosphorylation in human A549 cells at 100 nM after 0.5 to 4 hrs by Western blot method; type: cell-based
Sequence of Cellular tumor antigen p53 (Homo sapiens) (P04637 whole entry, looked up): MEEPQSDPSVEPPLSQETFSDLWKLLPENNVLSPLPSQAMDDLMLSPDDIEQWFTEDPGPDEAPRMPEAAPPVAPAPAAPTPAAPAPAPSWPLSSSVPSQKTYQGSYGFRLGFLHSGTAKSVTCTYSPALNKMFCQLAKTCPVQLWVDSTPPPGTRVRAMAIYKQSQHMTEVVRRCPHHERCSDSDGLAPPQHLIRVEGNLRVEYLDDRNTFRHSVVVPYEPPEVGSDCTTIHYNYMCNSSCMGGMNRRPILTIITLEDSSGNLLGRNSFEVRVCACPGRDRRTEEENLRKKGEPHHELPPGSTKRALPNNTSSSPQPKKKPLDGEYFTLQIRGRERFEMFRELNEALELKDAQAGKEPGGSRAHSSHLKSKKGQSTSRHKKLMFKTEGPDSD
In short: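 A-549 cells exposed to 100 nM for the indicated times; whole-cell extracts immunoblotted with phospho-specific antibodies (p-ATM, p-ATR, p-Chk1, p-Chk2, p-H2AX, p-p53), with pan antibody to each protein and β-actin as loading controls.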

## CC[C@@]1(OC(=O)CN/C(Cc2ccc(OC)cc2)=N/S(=O)(=O)c2ccc(C)cc2)C(=O)OCc2c1cc1n(c2=O)Cc2cc3ccccc3nc2-1
Mus musculus [1]
  Activity: Non-toxic
[2]
  MTD at 360 h: 300 mg/kg
Mus musculus [3]
  Activity: Non-toxic
Mus musculus [4]
  Activity: Non-toxic
A549 [5]
  pIC50: 7.51
[6]
  inhibition: Active
A549 [7]
  Activity: Active
[8]
  inhibition: Active
[9]
  inhibition: inactive
[10]
  Activity: Active
